From ChEMBL document CHEMBL3526106, “Cytochrome P450 regulation by α-tocopherol in Pxr-null and PXR-humanized mice” (Drug Metab Dispos, 2013)

Columns and labels:
Design in all cases: dose 500 mg/kg
Mus musculus [1] = test: Effect on Ugt1a7c gene expression in wild type mouse liver at 500 mg/kg for 7 to 14 days dosed through vitamin E-deficient base diet by qPCR method; assay type: ADME, organism-based; settings: in vivo, po
Outline: (§1)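 Male mice on vitamin E deficient diet, switched at eight weeks to the same diet with 500 mg/kg DL-α-tocopheryl acetate (controls kept deficient); killed at nine or 10 weeks, livers flash frozen. Hepatic mRNA by SYBR Green qPCR with 25 ng cDNA and 150 nM primers, triplicate reactions; comparative threshold cycle method against β-actin, fold change versus deficient diet; mean ± SEM, two-tailed t-test.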

Mus musculus [2] = test: Effect on Ugt1a7c gene expression in male PXR-humanized mouse liver at 500 mg/kg for 7 to 14 days dosed through vitamin E-deficient base diet by qPCR method; assay type: ADME, organism-based; settings: in vivo, po; outline: as §1
Mus musculus [3] = test: Effect on Ugt1a9 gene expression in male PXR-humanized mouse liver at 500 mg/kg for 7 to 14 days dosed through vitamin E-deficient base diet by qPCR method; assay type: ADME, organism-based; settings: in vivo, po; outline: as §1
Mus musculus [4] = test: Effect on Ugt1a10 gene expression in male PXR-humanized mouse liver at 500 mg/kg for 7 to 14 days dosed through vitamin E-deficient base diet by qPCR method; assay type: ADME, organism-based; settings: in vivo, po; outline: as §1
Mus musculus [5] = test: Effect on Ugt2b5 gene expression in wild type mouse liver at 500 mg/kg for 7 to 14 days dosed through vitamin E-deficient base diet by qPCR method; assay type: ADME, organism-based; settings: in vivo, po; outline: as §1
Mus musculus [6] = test: Effect on Ugt2b5 gene expression in male PXR-humanized mouse liver at 500 mg/kg for 7 to 14 days dosed through vitamin E-deficient base diet by qPCR method; assay type: ADME, organism-based; settings: in vivo, po; outline: as §1
Mus musculus [7] = test: Effect on Ugt2b34 gene expression in wild type mouse liver at 500 mg/kg for 7 to 14 days dosed through vitamin E-deficient base diet by qPCR method; assay type: ADME, organism-based; settings: in vivo, po; outline: as §1
Mus musculus [8] = test: Effect on Ugt2b34 gene expression in male PXR null mouse liver at 500 mg/kg for 7 to 14 days dosed through vitamin E-deficient base diet by qPCR method; assay type: ADME, organism-based; settings: in vivo, po; outline: as §1
Mus musculus [9] = test: Effect on Ugt2b34 gene expression in male PXR-humanized mouse liver at 500 mg/kg for 7 to 14 days dosed through vitamin E-deficient base diet by qPCR method; assay type: ADME, organism-based; settings: in vivo, po; outline: as §1
Cyp2b10 = test: Induction of Cyp2b10 gene expression in wild type mouse liver at 500 mg/kg for 7 to 14 days dosed through vitamin E-deficient base diet by qPCR method; assay type: ADME, organism-based; settings: po, read-out: FC; outline: as §1
Cyp2c55 [10] = test: Induction of Cyp2c55 gene expression in male PXR null mouse liver at 500 mg/kg for 7 to 14 days dosed through vitamin E-deficient base diet by qPCR method; assay type: ADME, organism-based; settings: po, read-out: FC; outline: as §1
Cyp2c55 [11] = test: Induction of Cyp2c55 gene expression in male PXR-humanized mouse liver at 500 mg/kg for 7 to 14 days dosed through vitamin E-deficient base diet by qPCR method; assay type: ADME, organism-based; settings: po, read-out: FC; outline: as §1
Mus musculus [12] = test: Drug metabolism in male wild type mouse assessed as urinary alpha-carboxyethylhydroxychroman glucuronide level at 500 mg/kg for 7 to 14 days dosed through vitamin E-deficient base diet by UPLC-ESI-QTOFMS method based metabolomics analysis; assay type: ADME, organism-based, Urine; settings: in vivo, po
Mus musculus [13] = test: Induction of Cyp2c39 gene expression in male PXR-humanized mouse liver at 500 mg/kg for 7 to 14 days dosed through vitamin E-deficient base diet by qPCR method; assay type: ADME, organism-based; settings: in vivo, po; outline: as §1
Mus musculus [14] = test: Effect on Ugt1a1 gene expression in wild type mouse liver at 500 mg/kg for 7 to 14 days dosed through vitamin E-deficient base diet by qPCR method; assay type: ADME, organism-based; settings: in vivo, po; outline: as §1
Mus musculus [15] = test: Effect on Ugt1a1 gene expression in male PXR null mouse liver at 500 mg/kg for 7 to 14 days dosed through vitamin E-deficient base diet by qPCR method; assay type: ADME, organism-based; settings: in vivo, po; outline: as §1
Mus musculus [16] = test: Effect on Ugt1a1 gene expression in male PXR-humanized mouse liver at 500 mg/kg for 7 to 14 days dosed through vitamin E-deficient base diet by qPCR method; assay type: ADME, organism-based; settings: in vivo, po; outline: as §1
Mus musculus [17] = test: Effect on Ugt1a6a gene expression in male PXR null mouse liver at 500 mg/kg for 7 to 14 days dosed through vitamin E-deficient base diet by qPCR method; assay type: ADME, organism-based; settings: in vivo, po; outline: as §1
Mus musculus [18] = test: Effect on Ugt1a6a gene expression in male PXR-humanized mouse liver at 500 mg/kg for 7 to 14 days dosed through vitamin E-deficient base diet by qPCR method; assay type: ADME, organism-based; settings: in vivo, po; outline: as §1
Mus musculus [19] = test: Effect on Ugt1a6b gene expression in wild type mouse liver at 500 mg/kg for 7 to 14 days dosed through vitamin E-deficient base diet by qPCR method; assay type: ADME, organism-based; settings: in vivo, po; outline: as §1
Mus musculus [20] = test: Effect on Ugt1a6b gene expression in male PXR null mouse liver at 500 mg/kg for 7 to 14 days dosed through vitamin E-deficient base diet by qPCR method; assay type: ADME, organism-based; settings: in vivo, po; outline: as §1
Mus musculus [21] = test: Drug metabolism in male PXR null mouse assessed as urinary alpha-carboxyethylhydroxychroman glucuronide level at 500 mg/kg for 7 to 14 days dosed through vitamin E-deficient base diet by UPLC-ESI-QTOFMS method based metabolomics analysis; assay type: ADME, organism-based, Urine; settings: in vivo, po
Mus musculus [22] = test: Induction of Cyp3a11 gene expression in male PXR null mouse liver at 500 mg/kg for 7 to 14 days dosed through vitamin E-deficient base diet by qPCR method; assay type: ADME, organism-based; settings: in vivo, po; outline: as §1
Mus musculus [23] = test: Induction of Cyp4f14 gene expression in male PXR null mouse liver at 500 mg/kg for 7 to 14 days dosed through vitamin E-deficient base diet by qPCR method; assay type: ADME, organism-based; settings: in vivo, po
Outline: (§2)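 Male mice (wild-type, Pxr-null, hPXR; NCI-bred) on vitamin E-deficient diet from 3 weeks of age; at 8 weeks half switched to same base diet supplemented with 500 mg/kg DL-α-tocopheryl acetate, rest kept deficient. Livers harvested at 9 and 10 weeks. qPCR: 25 ng cDNA, 150 nM each primer, SYBR Green, triplicate; comparative Ct vs β-actin; fold change enriched vs deficient diet; mean ± SEM, two-tailed unpaired t-test.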

Mus musculus [24] = test: Induction of Cyp4f14 gene expression in wild type mouse liver at 500 mg/kg for 7 to 14 days dosed through vitamin E-deficient base diet by qPCR method; assay type: ADME, organism-based; settings: in vivo, po; outline: as §2
Mus musculus [25] = test: Induction of Cyp4f15 gene expression in male PXR null mouse liver at 500 mg/kg for 7 to 14 days dosed through vitamin E-deficient base diet by qPCR method; assay type: ADME, organism-based; settings: in vivo, po; outline: as §2
Mus musculus [26] = test: Induction of Cyp4f16 gene expression in male PXR-humanized mouse liver at 500 mg/kg for 7 to 14 days dosed through vitamin E-deficient base diet by qPCR method; assay type: ADME, organism-based; settings: in vivo, po; outline: as §2
Mus musculus [27] = test: Induction of Cyp4f16 gene expression in wild type mouse liver at 500 mg/kg for 7 to 14 days dosed through vitamin E-deficient base diet by qPCR method; assay type: ADME, organism-based; settings: in vivo, po; outline: as §2
Mus musculus [28] = test: Induction of Cyp4f18 gene expression in male PXR-humanized mouse liver at 500 mg/kg for 7 to 14 days dosed through vitamin E-deficient base diet by qPCR method; assay type: ADME, organism-based; settings: in vivo, po; outline: as §2
Mus musculus [29] = test: Induction of Cyp4f18 gene expression in male PXR null mouse liver at 500 mg/kg for 7 to 14 days dosed through vitamin E-deficient base diet by qPCR method; assay type: ADME, organism-based; settings: in vivo, po; outline: as §2
Mus musculus [30] = test: Induction of Cyp4f18 gene expression in wild type mouse liver at 500 mg/kg for 7 to 14 days dosed through vitamin E-deficient base diet by qPCR method; assay type: ADME, organism-based; settings: in vivo, po; outline: as §2

Activity (Mus musculus [1]): Not Active
Activity (Mus musculus [2]): Not Active
Activity (Mus musculus [3]): Not Active
Activity (Mus musculus [4]): Not Active
Activity (Mus musculus [5]): Not Active
Activity (Mus musculus [6]): Not Active
Activity (Mus musculus [7]): Not Active
Activity (Mus musculus [8]): Not Active
Activity (Mus musculus [9]): Not Active
fold induction (Cyp2b10): 7.3
fold induction (Cyp2c55 [10]): 2.2
fold induction (Cyp2c55 [11]): 2.9
Activity (Mus musculus [13]): Not Active
Activity (Mus musculus [14]): Not Active
Activity (Mus musculus [15]): Not Active
Activity (Mus musculus [16]): Not Active
Activity (Mus musculus [17]): Not Active
Activity (Mus musculus [18]): Not Active
Activity (Mus musculus [19]): Not Active
Activity (Mus musculus [20]): Not Active
Activity (Mus musculus [22]): Not Active
Activity (Mus musculus [23]): Not Active
Activity (Mus musculus [24]): Not Active
Activity (Mus musculus [25]): Not Active
Activity (Mus musculus [26]): Not Active
Activity (Mus musculus [27]): Not Active
Activity (Mus musculus [28]): Not Active
Activity (Mus musculus [29]): Not Active
Activity (Mus musculus [30]): Not Active
SMILES: CC(=O)Oc1c(C)c(C)c2c(c1C)CCC(C)(CCCC(C)CCCC(C)CCCC(C)C)O2 (racemic) [alpha-TOCHOPHERYL ACETATE]
Drug metabolism (Mus musculus [12]): metabolite_detected
Drug metabolism (Mus musculus [21]): metabolite_detected
